High-throughput results (PubChem BioAssay)
hIAP block: human IAP inhibitors, primary screen, biochemical, luminescence, uHTS | Intestinal-type alkaline phosphatase (Homo sapiens), P09923 | inhibition, % at 10 µM | hit rate 0.12% among 330,000 | purified IAP, CDP-Star luminescence, 30 min | AID 2544, 2010;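 active means inhibition reaching a set limit with compound at 10 µM in the primary screen, cut at about 35% in these data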;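 further: plate controls were DMSO wells with enzyme for no effect and no-enzyme buffer wells for full effect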
Target sequence (P09923 whole entry, looked up): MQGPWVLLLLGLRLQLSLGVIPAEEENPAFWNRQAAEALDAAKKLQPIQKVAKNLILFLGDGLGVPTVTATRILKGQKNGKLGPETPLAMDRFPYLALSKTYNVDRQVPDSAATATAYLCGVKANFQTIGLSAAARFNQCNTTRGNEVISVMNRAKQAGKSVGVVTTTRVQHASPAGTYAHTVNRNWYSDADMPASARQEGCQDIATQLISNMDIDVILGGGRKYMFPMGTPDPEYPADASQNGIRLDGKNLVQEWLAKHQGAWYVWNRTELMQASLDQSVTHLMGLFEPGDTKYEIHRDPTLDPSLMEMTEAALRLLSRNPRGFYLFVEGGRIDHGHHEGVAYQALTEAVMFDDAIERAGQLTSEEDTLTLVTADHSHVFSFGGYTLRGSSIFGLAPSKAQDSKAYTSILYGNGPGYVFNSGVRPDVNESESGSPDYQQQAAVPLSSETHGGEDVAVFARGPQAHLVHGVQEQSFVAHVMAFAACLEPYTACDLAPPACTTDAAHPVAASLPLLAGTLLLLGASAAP
mIAP block: inhibitors of mouse IAP, primary screen, biochemical, luminescence, uHTS; hit rate 0.2% among 330,000; intestinal alkaline phosphatase [Mus musculus]; AID 2806, 2010; purified mouse IAP, CDP-Star luminescence, 30 min; inhibition, % at 10 µM;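 active means inhibition of at least 40% at 10 µM in the primary screen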;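 further: plate controls were DMSO with enzyme for no effect and no enzyme wells for full effect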
bIAP inh: bovine intestinal alkaline phosphatase inhibitors, primary screen, selectivity assay for TNAP inhibitor project, biochemical, bovine IAP, CDP-star luminescence. purified bovine IAP, 30 min. 190,000 tested, under 10 active. inhibition, % at 20 µM. alkaline phosphatase, intestinal [Bos taurus];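 active means over 50% inhibition of intestinal alkaline phosphatase at 20 µM in the single-dose screen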
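System: purified bovine intestinal alkaline phosphatase (IAP) enzyme; Input: IAP diluted 1/65,000,000 in the well; Measured by: CDP-star luminescence signal; Compound dosing: 20 µM single dose; Incubation: 30 min reaction at room temperature.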
bIAP activator: bovine intestinal alkaline phosphatase activators, primary screen, biochemical, bovine IAP, CDP-star luminescence. alkaline phosphatase, intestinal [Bos taurus]. purified bovine IAP, 30 min; active compounds read high; fold of DMSO-control signal, blank-subtracted. activation factor at 20 µM. hit rate 0.17% among 200,000;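 active means activation factor of 2 or more at 20 µM, a signal rise over negative controls twice the positive control's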
mIAP act: activators of mouse IAP, primary screen, biochemical, luminescence, uHTS; AID 2805, 2010; muIAP, CDP-Star luminescence, 30 min; active compounds read high; 1 = vehicle-only enzyme signal, 0 = enzyme-free wells; intestinal alkaline phosphatase [Mus musculus]; activation factor at 10 µM; hit rate 0.24% among 330,000;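 active means activation factor of at least 2 at 20 µM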
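Assay system: mouse IAP enzyme; Reagent: CDP-Star chemiluminescent phosphatase substrate; Compound: DMSO-dissolved test compounds; Incubation: 30 min, room temperature; Technique: luminescence from enzymatic CDP-Star hydrolysis; Controls: DMSO-only wells and no-enzyme negative control.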
hIAP act: human IAP activators, primary screen, biochemical, luminescence, uHTS; Intestinal-type alkaline phosphatase (Homo sapiens), P09923; purified human IAP, CDP-Star luminescence, 30 min; active compounds read high; 1 = vehicle-only enzyme, 0 = enzyme-free background; activation factor at 10 µM; hit rate 0.16% among 330,000;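 active means activation factor of the enzyme at least 2-fold when tested at 20 µM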
hIAP act conf: human IAP activators, confirmation, biochemical, luminescence, single concentration, uHTS hits; purified IAP, CDP-Star luminescence, 30 min; active compounds read low; hit rate 10% among 880; activation (%Activity, negative = activation), % at 8.3 µM; shares compounds with hIAP act; AID 434926, 2010;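 active means at least twofold enzyme activation in any of six single-dose repeats, which the averaged readout prints as negative percent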
* = called active by the depositor; / = not tested or not shown. Shown are actives, neighbours in structure and some others; about 0.77% of the full set was active somewhere.

SMILES | hIAP block | mIAP block | bIAP inh | bIAP activator | mIAP act | hIAP act | hIAP act conf
Cc1cc(C)cc(N(CCC#N)C(=O)CSc2nc3ccccc3c(=O)[nH]2)c1 | -12 | -2 | / | / | 1 | 1.1 | /
O=C(NCC1CCN(Cc2ccccc2Cl)CC1)Nc1ccccc1F | -20 | -97 | / | / | 2 | 1.2 | /
O=C(NNC1=NCCC1)c1ccc(Br)cc1 | -161 | 2 | -1 | 1 | 0.98 | 2.6* | -44
CC(/C=N/NC(=O)c1nn(C)c(C)c1Br)=C\c1ccccc1 | 8 | -2 | -15 | 1.1 | 1 | 0.93 | /
Cc1ccc(CNC(=O)CN(C)C2=NS(=O)(=O)c3ccccc32)cc1 | -9 | -6 | / | / | 1.1 | 1.1 | /
COc1ccc(CC(NC(C)=O)C(=O)NC2CCN(C(=O)NCc3ccccc3)CC2)cc1 (stereo unspecified) | 36* | 9 | -2 | 1 | 0.91 | 0.64 | -49
Cc1ccsc1/C=N/Nc1ncnc2nc[nH]c12 | -126 | 3 | -24 | 1.2 | 0.97 | 2.3* | -11
COc1ccc(C(=O)NNC2=Nc3cccc4cccc2c34)cc1 | -34 | 25 | -19 | 1.2 | 0.75 | 1.3 | /
COc1ccc(-c2nc(NC(=O)c3n[nH]c(=O)c4ccccc34)sc2C)cc1 | -115 | 4 | -23 | 1.2 | 0.96 | 2.1* | -33
COc1ccc(C2c3c(-c4ccccc4O)n[nH]c3C(=O)N2Cc2ccco2)cc1 (stereo unspecified) | -123 | 5 | / | / | 0.95 | 2.2* | -73
O=C(CCN1CCN(Cc2ccccc2)CC1)NNC(=O)Nc1cccc(C(F)(F)F)c1 | -102 | 4 | / | / | 0.95 | 2* | 0
COC(=O)/C=C1\N/C(=N/c2nc(C)c3cc(OC)ccc3n2)NC1=O | -154 | 1 | / | / | 0.99 | 2.5* | -13
C#Cc1cccc(NC(=O)c2ccc(Cl)cc2Cl)c1 | 6 | 8 | / | / | 0.92 | 0.94 | /
CCN(CC)CCN=C1CCCc2ccccc2N1 | 52* | 5 | 10 | 0.9 | 0.95 | 0.47 | -22
COc1ccc(NCc2ccc(OC)c(OC)c2)cc1 | 38* | 7 | 0 | 1 | 0.93 | 0.62 | -30
CCCCCCSc1ccc([C@H]2N[C@@](C)(C(=O)OC)[C@H]3C(=O)N(C)C(=O)[C@@H]23)cc1 | 3 | 0 | / | / | 1 | 0.97 | /
Cc1ccc(C2c3c(-c4ccccc4O)n[nH]c3C(=O)N2Cc2ccncc2)cc1 (stereo unspecified) | -131 | -12 | 14 | 0.9 | 1.1 | 2.3* | -23
S=c1[nH]nc(-c2cc(-c3ccccc3)n[nH]2)n1/N=C/c1ccc(Cl)cc1 | -103 | 0 | / | / | 0.99 | 2* | 4
O=C1c2ccccc2C(=O)C1c1ccc(O)cc1 | -30 | 8 | 9 | 0.9 | 0.92 | 1.3 | /
O=C(NNC(=S)NCc1ccco1)c1ccccc1Br | -126 | 16 | / | / | 0.84 | 2.3* | 41
CC(C)C(NC(=O)c1ccc(C(C)(C)C)cc1)C(=O)NCc1ccccn1 (stereo unspecified) | 15 | -9 | / | / | 1.1 | 0.85 | /
O=C1c2c(O)cc(O)cc2O[C@H](c2ccc(O)cc2)[C@H]1O | -3 | 11 | / | / | 0.89 | 1 | /
CCOP(=O)(OCC)C(NC(=O)Nc1ccc(Cl)cc1)C(N)=O (stereo unspecified) | -2 | 5 | 13 | 0.9 | 0.95 | 1 | /
CC(C)c1ccc(C(=O)NNC(=O)c2n[nH]c(=O)c3ccccc23)cc1 | -82 | 11 | / | / | 0.89 | 1.8 | /
O=c1c2c(-c3cccs3)csc2ncn1-c1ccc(Br)cc1 | 61* | 14 | 6 | 0.9 | 0.86 | 0.39 | -112*
SMILES | hIAP block | mIAP block | bIAP inh | bIAP activator | mIAP act | hIAP act | hIAP act conf
c1ccc(-c2csc(NC3CCCCC3)n2)cc1 | 20 | 4 | / | / | 0.96 | 0.8 | /
CCOCCCNC(=O)c1cn(CC)c2ccc(S(=O)(=O)N3CCC(C)CC3)cc2c1=O | 13 | 4 | / | / | 0.96 | 0.87 | /
O=c1c2ccccc2nc(N/N=C/c2c(O)ccc3ccccc23)n1O | -103 | 12 | -17 | 1.2 | 0.88 | 2* | -54*
CCCCN(C(=O)c1cc(S(=O)(=O)N2CCOCC2)ccc1Cl)c1c(N)n(CC(C)C)c(=O)[nH]c1=O | 3 | 7 | / | / | 0.93 | 0.97 | /
Cc1oc(-c2cccc(Cl)c2)nc1CS(=O)(=O)CC(=O)NCc1ccco1 | 7 | -5 | / | / | 1.1 | 0.93 | /
O=C(O)/C(=C\c1ccccc1)c1ccc2ccccc2c1 | 38* | -5 | / | / | 1.1 | 0.62 | 6
Cc1cc2nc(CCN(C(=S)NCC(C)C)C3CCCC3)[nH]c2cc1C | 7 | -113 | -81 | 1.8 | 2.1* | 0.93 | /
CCC1CCCCN1C1Sc2ccc(C(=O)OC)cc2NC1=O (stereo unspecified) | -100 | -8 | -9 | 1.1 | 1.1 | 2* | -69*
CCCCC(CC)C(=O)Nc1cc(=O)[nH]c2nc3ccccc3n12 (stereo unspecified) | -102 | 4 | / | / | 0.96 | 2* | 5
CCc1ccc(NC(=O)c2cnc(SC)nc2C)cc1 | -11 | -3 | / | / | 1 | 1.1 | /
CCOc1ccc(/C=N/NC(=O)c2[nH]ncc2Br)c(O)c1 | -108 | 21 | -39 | 1.4 | 0.79 | 2.1* | -294*
O=C(c1cccc(NS(=O)(=O)c2ccc(Br)cc2)c1)N1CCN(c2ccccc2O)CC1 | -5 | 3 | / | / | 0.97 | 1.1 | /
COc1ccccc1NS(=O)(=O)c1cc(NC(C)=O)ccc1N1CCCCC1 | -24 | 0 | -11 | 1.1 | 1 | 1.2 | /
Cc1ccc(S(=O)(=O)N2CCOCC2)cc1NC(=O)COC(=O)CCC(=O)c1ccc(F)cc1 | 1 | 9 | / | / | 0.91 | 0.99 | /
O=C(COc1ccccc1)NCC(=O)N/N=C/c1ccc(O)cc1O | -105 | 0 | / | / | 1 | 2.1* | -4
CC(=O)N1c2ccc(S(=O)(=O)N3CCC(C(=O)Nc4cccc(C(F)(F)F)c4)CC3)cc2CC1C (stereo unspecified) | 22 | -137 | / | / | 2.4* | 0.78 | /
CSc1ccccc1NC(=S)NCc1ccc(Cl)cc1 | 40* | -14 | / | / | 1.1 | 0.6 | -32
S=C(Nc1ccc(Nc2ccccc2)cc1)NC1CCCCCC1 | -3 | -19 | 11 | 0.9 | 1.2 | 1 | /
Cc1ccc(Cl)cc1NC(=O)N[C@@H](CC(C)C)C(=O)O | 13 | 6 | / | / | 0.94 | 0.87 | /
CCn1nnc(-c2ccc(N)cc2)n1 | -102 | -2 | -7 | 1.1 | 1 | 2* | -22
Cc1cccc(OCC(=O)Nc2cccc(O)c2)c1 | -117 | -7 | 12 | 0.9 | 1.1 | 2.2* | -25
CN1C(=O)/C(=C/c2cc(C(C)(C)C)c(O)c(C(C)(C)C)c2)NC1=S | -6 | 8 | 9 | 0.9 | 0.92 | 1.1 | /
